Data taken from ChEMBL document CHEMBL1240410, “Cytotoxicity against cholangiocarcinoma cell lines of zerumbone derivatives” (Eur J Med Chem, 2010).
Activity calls are given as the source filed them. The rule behind the calls is not given here.

Columns and labels:
Assay type in all cases: functional, cell-based
[1] = Cytotoxicity against human KKU-M156 cells
Outline: (§1)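 SRB assay: cells seeded at 0.5–1.0 × 10^5 cells/mL and held 24 h at 37 °C. Compounds added in triplicate at final 0.025, 0.16, 0.8, 4 and 20 µg/well, with 0.1% DMSO as solvent control. Exposure was 72 h at 37 °C, plus a 1 h starting-cell plate. Cells fixed with TCA, stained with SRB, OD read at 510 nm. IC50 taken as 50% reduction of control protein increase.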

[2] = Cytotoxicity against human KKU-M213 cells; outline: as §1
[3] = Cytotoxicity against human KKU100 cells; outline: as §1
[4] = Cytotoxicity against human KKU-M214 cells; outline: as §1
[5] = Cytotoxicity against human KKU-M139 cells; outline: as §1
KKU-M213 = experiment: Cytotoxicity against human KKU-M213 cells at 75 uM
KKU-M156 = experiment: Cytotoxicity against human KKU-M156 cells at 75 uM
KKU100 = experiment: Cytotoxicity against human KKU100 cells at 75 uM
KKU-M139 = experiment: Cytotoxicity against human KKU-M139 cells at 75 uM
KKU-M214 = experiment: Cytotoxicity against human KKU-M214 cells at 75 uM

SMILES	IC50 [1]	IC50 [2]	IC50 [3]	IC50 [4]	IC50 [5]	Activity (KKU-M213)	Activity (KKU-M156)	Activity (KKU100)	Activity (KKU-M139)	Activity (KKU-M214)
C/C1=C\CC(C)(C)C(C#N)CC(=O)/C(C)=C/CC1 (stereo not given)	37.3 µM	45.1 µM	25.7 µM	54.5 µM	55.9 µM					
C/C1=C\CC(C)(C)/C=C/C(=O)/C(C)=C/CC1						inactive	inactive	inactive	inactive	inactive
C/C1=C\CC(C)(C)/C=C/C(=O)[C@H](C)[C@H](N(C)C)CC1						inactive	inactive	inactive	inactive	inactive
C/C1=C\CC(C)(C)C(C#N)CC(=O)[C@H](C)[C@H](N(C)C)CC1 (stereo not given in full)						inactive	inactive	inactive	inactive	inactive
CCCCN(C(C)=O)[C@@H]1CC/C(C)=C/CC(C)(C)/C=C/C(=O)[C@@H]1C						inactive	inactive	inactive	inactive	inactive
C/C1=C\CC(C)(C)/C=C/C(=O)[C@H](C)[C@H](N)CC1 (racemic)	69 µM	51.9 µM	16.4 µM	59.6 µM	63.3 µM					
C/C1=C\CC[C@@]2(C)O[C@H]2CC(C)(C)/C=C/C1=O (racemic)				52.6 µM		inactive	inactive	inactive	inactive	
C[C@H]1C(=O)/C=C/C(C)(C)C[C@@H]2O[C@]2(C)CC[C@H]1N (racemic)				18.3 µM		inactive	inactive	inactive	inactive	
C/C1=C\CC(C)(C)[C@H](C#N)CC(=O)[C@H](C)[C@H](C#N)CC1 (racemic)				66.5 µM		inactive	inactive	inactive	inactive	
CCCCN[C@@H]1CC/C(C)=C/CC(C)(C)/C=C/C(=O)[C@@H]1C (racemic)		36.6 µM		41.6 µM			inactive	inactive	inactive	
CCCCN[C@@H]1CC/C(C)=C/CC(C)(C)/C=C/[C@H](O)[C@@H]1C (racemic)	26.3 µM	27.2 µM	35.3 µM	16.1 µM	19.6 µM					
CCCCN[C@@H]1CC[C@@]2(C)O[C@H]2CC(C)(C)/C=C/C(=O)[C@@H]1C (racemic)	48.2 µM	37.6 µM	16.5 µM	51 µM					inactive	
C/C1=C\CC(C)(C)/C=C/C(=O)[C@H](C)[C@H](NCc2ccccc2)CC1 (racemic)						inactive	inactive	inactive	inactive	inactive
C/C1=C\CC(C)(C)/C=C/C(O)/C(C)=C/CC1 (racemic)						inactive	inactive	inactive	inactive	inactive
C/C1=C\CC(C)(C)/C=C/[C@H](O)[C@@]2(C)O[C@H]2CC1 (racemic)						inactive	inactive	inactive	inactive	inactive
CC(=O)N[C@@H]1CC/C(C)=C/CC(C)(C)/C=C/C(=O)[C@@H]1C (racemic)						inactive	inactive	inactive	inactive	inactive
CC(=O)N[C@@H]1CC/C(C)=C/CC(C)(C)/C=C/[C@H](O)[C@@H]1C (racemic)						inactive	inactive	inactive	inactive	inactive
CC(=O)N[C@@H]1CC[C@@]2(C)O[C@H]2CC(C)(C)/C=C/C(=O)[C@@H]1C (racemic)						inactive	inactive	inactive	inactive	inactive
CC(=O)OC1/C=C/C(C)(C)C/C=C(\C)CC/C=C/1C (racemic)						inactive	inactive	inactive	inactive	inactive
C[C@H]1C(=O)/C=C/C(C)(C)C[C@@H]2O[C@]2(C)CC[C@H]1NCc1ccccc1 (racemic)						inactive	inactive	inactive	inactive	inactive
Cc1c2ccncc2c(C)c2c1[nH]c1ccccc12 [ELLIPTECINE]	9.34 µM	1.62 µM	25.2 µM	1.01 µM	4.5 µM					
